# Results taken from ChEMBL document CHEMBL2021768, “Syntheses of [12]aneN₃-oligopeptide conjugates as effective DNA condensation agents” (Bioorg Med Chem, 2012).
# Active and inactive are the calls of the source. The calls are words filed in the database; no cut-off is given here. Residues, ends and D or L forms follow the SMILES beside them.
# Columns and labels:
# Nucleic Acid [1] = experiment: Induction of Escherichia coli pUC18 DNA condensation assessed as retardation of DNA migration at 500 uM after 1 hr by agarose gel electrophoresis; assay type: nucleic-acid assay
# How it was run: (§1)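 Supercoiled pUC18 plasmid treated with conjugate in Tris–HCl (50 mM, pH 7.4), then incubated 1 h at 37 °C. Agarose gel electrophoresis compared with a DNA-alone lane. Retardation was judged by loss of supercoiled DNA migration.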
# Nucleic Acid [2] = experiment: Induction of Escherichia coli pUC18 condensation assessed as retardation of DNA migration at 250 uM after 1 hr by agarose gel electrophoresis; assay type: nucleic-acid assay; how it was run: as §1
# Nucleic Acid [3] = experiment: Induction of Escherichia coli pUC18 condensation assessed as hydrodynamic diameters of DNA nanoparticles at 50 to 250 uM after 5 mins by dynamic laser light scattering analysis; assay type: nucleic-acid assay
# How it was run: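 pUC18 DNA at 9 μg/mL in Tris buffer (50 mM, pH 7.4) with conjugate, left 5 min at room temperature. Dynamic light scattering at 90° and 25 °C. Ten runs per solution, averaged and reported as mean ± S.D.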
# Nucleic Acid [4] = experiment: Induction of Escherichia coli pUC18 condensation assessed as diameters of DNA nanoparticles at 250 uM after 1 hr by atomic force microscopy; assay type: nucleic-acid assay
# How it was run: (§2)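 pUC18 diluted to 9 μg/mL in Tris (5 mM, pH 7.4) with 1 mM MgCl2 plus conjugate, equilibrated 1 h at 37 °C. Sample spotted for 5 min on mica pretreated with 10 mM NiCl2, then rinsed and dried under argon. Imaged in air at room temperature by tapping-mode AFM with Si tips at 1–3 Hz.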
# Nucleic Acid [5] = experiment: Binding affinity to calf thymus DNA assessed as fluorescence quenching after 1 min by ethidium bromide displacement assay; assay type: nucleic-acid assay; settings: Bos taurus
# How it was run: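 Calf thymus DNA (100 μM) pretreated with ethidium bromide (10 μM), then conjugate added. Tris buffer (50 mM, pH 7.4), room temperature. Incubated 1 min before reading fluorescence, excitation 537 nm. Apparent binding constant (K_app) derived from the quenching curve.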
# Nucleic Acid [6] = experiment: Induction of Escherichia coli pUC18 condensation assessed as retardation of DNA migration at 220 uM after 1 hr by agarose gel electrophoresis in presence of 50 to 400 mM NaCl; assay type: nucleic-acid assay
# Nucleic Acid [7] = experiment: Reversible Escherichia coli pUC18 condensation assessed as DNA migration at 250 uM after 1 hr by agarose gel electrophoresis in presence of 200 mM NaCl; assay type: nucleic-acid assay
# [8] = Cytotoxicity against human T98G cells assessed as cell viability at 250 uM after 24 hrs by MTT assay; assay type: cell-based; settings: read-out: Activity
# How it was run: (§3)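 MTT assay. HepG2 grown in DMEM with 15% FBS, T98G in MEM with 10% FBS, 37 °C, 5% CO2. Cells seeded at 5 × 10⁵ per well and cultured 24 h, then exposed to compound for 24 h. MTT (5 mg/mL stock) added for 4 h, formazan dissolved in DMSO, absorbance read at 490 nm. Viability taken relative to controls from four parallel tests.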
# [9] = Cytotoxicity against human HepG2 cells assessed as cell viability at 250 uM after 24 hrs by MTT assay; assay type: cell-based; settings: read-out: Activity; how it was run: as §3
# Nucleic Acid [10] = experiment: Induction of Escherichia coli pUC18 condensation assessed as retardation of DNA migration at 200 uM after 1 hr by agarose gel electrophoresis; assay type: nucleic-acid assay; how it was run: as §1
# Nucleic Acid [11] = experiment: Induction of Escherichia coli pUC18 condensation assessed as diameters of DNA nanoparticles at 150 uM after 1 hr by atomic force microscopy; assay type: nucleic-acid assay; how it was run: as §2
# Nucleic Acid [12] = experiment: Induction of Escherichia coli pUC18 condensation assessed as retardation of DNA migration at 150 uM after 1 hr by agarose gel electrophoresis in presence of 50 to 400 mM NaCl; assay type: nucleic-acid assay
# Nucleic Acid [13] = experiment: Reversible Escherichia coli pUC18 condensation assessed as DNA migration at 150 uM after 1 hr by agarose gel electrophoresis in presence of 200 mM NaCl; assay type: nucleic-acid assay
Activity (Nucleic Acid [1]),Activity (Nucleic Acid [3]) [nm],Kapp (Nucleic Acid [5]) [×10⁵ /M],Structure (SMILES),"viability at 24 h, 250 µM [8] [%]","viability at 24 h, 250 µM [9] [%]",further results
inactive,–,–,COC(=O)[C@H](Cc1ccc(O)cc1)NC(=O)[C@H](CC(C)C)NC(=O)[C@H](C)NC(=O)[C@H](CC(C)C)NC(=O)[C@H](C)NC(=O)[C@H](CC(C)C)NC(=O)CN1CCCNCCCNCCC1 (HELM PEPTIDE1{[O=C(CN1CCCNCCCNCCC1)[*:2]].L.A.L.A.L.Y.[CO[*:1]]}$$$$V2.0),–,–,–
–,196,1.2,COC(=O)[C@H](Cc1c[nH]c2ccccc12)NC(=O)[C@H](CC(C)C)NC(=O)[C@H](C)NC(=O)[C@H](CC(C)C)NC(=O)[C@H](C)NC(=O)[C@H](CC(C)C)NC(=O)CN1CCCNCCCNCCC1 (HELM PEPTIDE1{[O=C(CN1CCCNCCCNCCC1)[*:2]].L.A.L.A.L.W.[CO[*:1]]}$$$$V2.0),80,85,Activity (Nucleic Acid [2]): Active; Activity (Nucleic Acid [4]): 36 nm; Activity (Nucleic Acid [6]): inactive; Activity (Nucleic Acid [7]): Active
–,208,1.4,COC(=O)[C@H](Cc1ccccc1)NC(=O)[C@H](CC(C)C)NC(=O)[C@H](C)NC(=O)[C@H](CC(C)C)NC(=O)[C@H](C)NC(=O)[C@H](CC(C)C)NC(=O)CN1CCCNCCCNCCC1 (HELM PEPTIDE1{[O=C(CN1CCCNCCCNCCC1)[*:2]].L.A.L.A.L.F.[CO[*:1]]}$$$$V2.0),78,83,Activity (Nucleic Acid [2]): Active; Activity (Nucleic Acid [4]): 20 nm; Activity (Nucleic Acid [12]): inactive; Activity (Nucleic Acid [7]): Active
inactive,–,–,COC(=O)[C@H](CO)NC(=O)[C@H](CC(C)C)NC(=O)[C@H](C)NC(=O)[C@H](CC(C)C)NC(=O)[C@H](C)NC(=O)[C@H](CC(C)C)NC(=O)CN1CCCNCCCNCCC1 (HELM PEPTIDE1{[O=C(CN1CCCNCCCNCCC1)[*:2]].L.A.L.A.L.S.[CO[*:1]]}$$$$V2.0),–,–,–

# Second part, the compound before the results:
Structure (SMILES),Activity (Nucleic Acid [1]),Activity (Nucleic Acid [3]) [nm],Kapp (Nucleic Acid [5]) [×10⁵ /M],"viability at 24 h, 250 µM [8] [%]","viability at 24 h, 250 µM [9] [%]",further results
COC(=O)[C@H](CC(C)C)NC(=O)[C@H](CC(C)C)NC(=O)[C@H](C)NC(=O)[C@H](CC(C)C)NC(=O)[C@H](C)NC(=O)[C@H](CC(C)C)NC(=O)CN1CCCNCCCNCCC1 (HELM PEPTIDE1{[O=C(CN1CCCNCCCNCCC1)[*:2]].L.A.L.A.L.L.[CO[*:1]]}$$$$V2.0),–,174,1.9,96,97,Activity (Nucleic Acid [10]): Active; Activity (Nucleic Acid [11]): 30 nm; Activity (Nucleic Acid [12]): inactive; Activity (Nucleic Acid [13]): Active
COC(=O)[C@H](C)NC(=O)[C@H](CC(C)C)NC(=O)[C@H](C)NC(=O)[C@H](CC(C)C)NC(=O)[C@H](C)NC(=O)[C@H](CC(C)C)NC(=O)CN1CCCNCCCNCCC1 (HELM PEPTIDE1{[O=C(CN1CCCNCCCNCCC1)[*:2]].L.A.L.A.L.A.[CO[*:1]]}$$$$V2.0),inactive,–,–,–,–,–
COC(=O)CNC(=O)[C@H](CC(C)C)NC(=O)[C@H](C)NC(=O)[C@H](CC(C)C)NC(=O)[C@H](C)NC(=O)[C@H](CC(C)C)NC(=O)CN1CCCNCCCNCCC1 (HELM PEPTIDE1{[O=C(CN1CCCNCCCNCCC1)[*:2]].L.A.L.A.L.G.[CO[*:1]]}$$$$V2.0),inactive,–,–,–,–,–
COC(=O)[C@@H](NC(=O)[C@H](CC(C)C)NC(=O)[C@H](C)NC(=O)[C@H](CC(C)C)NC(=O)[C@H](C)NC(=O)[C@H](CC(C)C)NC(=O)CN1CCCNCCCNCCC1)C(C)C (HELM PEPTIDE1{[O=C(CN1CCCNCCCNCCC1)[*:2]].L.A.L.A.L.V.[CO[*:1]]}$$$$V2.0),inactive,–,–,–,–,–
